# Test results: publication PMC5199138 (Cancer chemotherapy and pharmacology, 2016)
# “Also recorded” adds a separate entry of the source.
# How the values were obtained:
# [1] = test system: patients with advanced solid tumors; assay: Phase I trial, daily schedule; type: in vivo
# [2] = cited from earlier work
# [3] = target: T1, Top1 (Homo sapiens, UniProt P11387); assay: Top1 levels in PBMCs; type: in vivo
# T1 sequence (P11387 1-765): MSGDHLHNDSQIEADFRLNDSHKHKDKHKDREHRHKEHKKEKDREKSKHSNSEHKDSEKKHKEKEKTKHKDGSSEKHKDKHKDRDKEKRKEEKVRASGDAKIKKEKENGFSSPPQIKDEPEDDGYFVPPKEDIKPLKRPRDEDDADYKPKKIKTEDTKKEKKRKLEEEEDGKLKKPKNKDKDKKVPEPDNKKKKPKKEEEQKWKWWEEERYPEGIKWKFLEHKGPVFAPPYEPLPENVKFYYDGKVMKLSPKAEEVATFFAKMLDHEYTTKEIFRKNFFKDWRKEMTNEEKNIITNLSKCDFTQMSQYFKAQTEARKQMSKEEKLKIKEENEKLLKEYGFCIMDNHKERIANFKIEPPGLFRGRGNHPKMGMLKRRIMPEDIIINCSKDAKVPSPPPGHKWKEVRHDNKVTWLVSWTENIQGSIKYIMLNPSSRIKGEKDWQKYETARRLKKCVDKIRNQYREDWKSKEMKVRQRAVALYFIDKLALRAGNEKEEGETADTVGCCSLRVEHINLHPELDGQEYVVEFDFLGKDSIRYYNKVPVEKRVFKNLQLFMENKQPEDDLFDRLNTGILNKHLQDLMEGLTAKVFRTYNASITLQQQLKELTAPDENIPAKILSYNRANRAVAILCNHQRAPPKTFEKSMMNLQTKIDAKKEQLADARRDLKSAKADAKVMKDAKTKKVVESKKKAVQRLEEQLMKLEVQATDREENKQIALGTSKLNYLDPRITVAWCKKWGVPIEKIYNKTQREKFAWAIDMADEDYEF
# Summary of the method: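 PBMCs collected in the daily trial before dosing and 4 h after infusion start on cycle 1 days 1 and 3. Top1 measured by validated immunofluorescence assay, expressed as pg/10^7 cells. Reportable only if pre-dose Top1 exceeded twice the LLQ; samples also had to pass assay QC. Result given as percent change from baseline per patient.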
# [4] = test system: patients with advanced solid tumors; assay: Phase I trial, weekly schedule; type: in vivo
# [5] = test system: γH2AX; assay: γH2AX in hair follicles; type: in vivo, human; settings: 4 patients, daily trial, 4-6 h post-infusion vs pre-infusion; p=0.027, 1-sided
# [6] = target: T1, Top1; assay: Top1 levels in paired tumor biopsies; type: in vivo; settings: of the 8 patients on the daily schedule
# Summary of the method: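 Daily schedule: tumor biopsies taken at baseline and 2–4 h after infusion start on cycle 1 day 3. Top1 quantified by validated immunofluorescence assay (pg/μg protein). Pre-dose value had to exceed twice the LLQ to allow detection of a 50% reduction. Reported as percent change from baseline for each patient.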
# [7] = Plasma and urine pharmacokinetics; type: in vivo, human; settings: for AUC(0-t) / Cmax / AUC(0-inf) / half-life: human, plasma, intravenous
# [8] = weekly trial, Total (N=21), all dose levels, SD of geometric mean in parenthesis
# [9] = weekly trial, W1, 60 mg/m^2 over 3 h, N=6, SD of geometric mean in parenthesis
# [10] = weekly trial, W2, 90 mg/m^2 over 3 h, N=8, SD of geometric mean in parenthesis
# [11] = weekly trial, W3, 135 mg/m^2 over 3 h, N=7, SD of geometric mean in parenthesis
smiles,measurement,setting,value
COc1cc2c3c(n(CCCN4CCOCC4)c(=O)c2cc1OC)-c1cc2c(cc1C3=O)OCO2 [indotecan],Maximum tolerated dose (MTD),"[1]; daily for 5 days in 28-day cycles, iv over 1 h",60 mg/m^2/day
same,Objective response (RECIST),"[1]; daily schedule, 21 patients",No objective responses were observed on either schedule; also recorded: no patient on either schedule had an objective response
same,Principal toxicity,[1]; in vivo,myelosuppression
same,Drug in the unbound state (protein binding),[2],approximately 2%
same,Effects of treatment on PBMC Top1 levels,"[3]; DL-D2 through DL-D6, 4 h after start of infusion, cycle 1 days 1 and 3",inconclusive
same,Decrease in PBMC Top1 level,"[3]; patients #0003 and #0015, post-dose vs baseline",> 70%
same,Maximum tolerated dose (MTD),"[4]; days 1, 8, 15 in 28-day cycles, iv over 3 h",90 mg/m^2
same,Principal toxicity,[4]; in vivo,myelosuppression
same,Objective response (RECIST),"[4]; weekly schedule, 21 patients",No objective responses were observed on either schedule; also recorded: no patient on either schedule had an objective response
same,γH2AX formation in hair bulbs,[5],induced significant DNA damage
same,Number of patients with significant Top1 decreases in post-treatment biopsies,[6],3
same,Renal excretion 0–24 h,"[7]; daily trial, D1, 2.5 mg/m^2 over 1 h, N=1",0.49% dose
same,Renal excretion 0–24 h,"[7]; daily trial, D2, 5 mg/m^2 over 1 h, N=3, SD of geometric mean in parenthesis",0.48% (0.21%) % dose
same,Renal excretion 0–24 h,"[7]; daily trial, D3, 10 mg/m^2 over 1 h, N=1",0.36% dose
same,Renal excretion 0–24 h,"[7]; daily trial, D4, 20 mg/m^2 over 1 h, N=1",0.26% dose
same,Renal excretion 0–24 h,"[7]; daily trial, D5a, 60 mg/m^2 over 1 h, N=6, SD of geometric mean in parenthesis",0.18% (0.17%) % dose
same,Renal excretion 0–24 h,"[7]; daily trial, D6, 80 mg/m^2 over 1 h, N=3, SD of geometric mean in parenthesis",0.26% (0.03%) % dose
same,Renal excretion 0–24 h,"[7]; daily trial, Total (N=20), all dose levels, SD of geometric mean in parenthesis",0.24% (0.17%) % dose
same,Clearance as share of human hepatic blood flow,[7]; hepatic blood flow from ref 15,approximately 2%
same,AUC(0-t),"[7]; 2.5 mg/m2, AUC0–24, daily trial, D1, 2.5 mg/m^2 over 1 h, N=1",547 ng·h/mL
same,Cmax,"[7]; 2.5 mg/m2, Cmax, daily trial, D1, 2.5 mg/m^2 over 1 h, N=1",94.3 ng/mL
same,AUC(0-t),"[7]; 5 mg/m2, AUC0–24, daily trial, D2, 5 mg/m^2 over 1 h, N=3, SD of geometric mean in parenthesis",1450 ng·h/mL
same,Cmax,"[7]; 5 mg/m2, Cmax, daily trial, D2, 5 mg/m^2 over 1 h, N=3, SD of geometric mean in parenthesis",191 ng/mL
same,AUC(0-inf),[7]; 60 mg/m2,56400 ng·h/mL
same,AUC(0-t),"[7]; 60 mg/m2, AUC0–24, daily trial, D5a, 60 mg/m^2 over 1 h, N=6, SD of geometric mean in parenthesis",12800 ng·h/mL
same,AUC(0-t),"[7]; 60 mg/m2, AUC0–24, weekly trial, W1, 60 mg/m^2 over 3 h, N=6, SD of geometric mean in parenthesis",13700 ng·h/mL
same,Cmax,"[7]; 60 mg/m2, Cmax, daily trial, D5a, 60 mg/m^2 over 1 h, N=6, SD of geometric mean in parenthesis",1610 ng/mL
same,Cmax,"[7]; 60 mg/m2, Cmax, weekly trial, W1, 60 mg/m^2 over 3 h, N=6, SD of geometric mean in parenthesis",1270 ng/mL
same,half-life,"[7]; 60 mg/m2, t1/2, weekly trial, W1, 60 mg/m^2 over 3 h, N=6, SD of geometric mean in parenthesis",89 h
same,AUC(0-t),"[7]; 80 mg/m2, AUC0–24, daily trial, D6, 80 mg/m^2 over 1 h, N=3, SD of geometric mean in parenthesis",14700 ng·h/mL
same,Cmax,"[7]; 80 mg/m2, Cmax, daily trial, D6, 80 mg/m^2 over 1 h, N=3, SD of geometric mean in parenthesis",1650 ng/mL
same,AUC(0-inf),[7]; 90 mg/m2,88600 ng·h/mL
same,AUC(0-t),"[7]; 90 mg/m2, AUC0–24, weekly trial, W2, 90 mg/m^2 over 3 h, N=8, SD of geometric mean in parenthesis",18700 ng·h/mL
same,Cmax,"[7]; 90 mg/m2, Cmax, weekly trial, W2, 90 mg/m^2 over 3 h, N=8, SD of geometric mean in parenthesis",1690 ng/mL
same,half-life,"[7]; 90 mg/m2, t1/2, weekly trial, W2, 90 mg/m^2 over 3 h, N=8, SD of geometric mean in parenthesis",74 h
same,AUC(0-inf),[7]; 135 mg/m2,70800 ng·h/mL
same,AUC(0-t),"[7]; 135 mg/m2, AUC0–24, weekly trial, W3, 135 mg/m^2 over 3 h, N=7, SD of geometric mean in parenthesis",21500 ng·h/mL
same,Cmax,"[7]; 135 mg/m2, Cmax, weekly trial, W3, 135 mg/m^2 over 3 h, N=7, SD of geometric mean in parenthesis",1930 ng/mL
same,half-life,"[7]; 135 mg/m2, t1/2, weekly trial, W3, 135 mg/m^2 over 3 h, N=7, SD of geometric mean in parenthesis",50 h
same,"Inter-patient variability, coefficient of variation in drug clearance",[7]; in vivo,58%
same,Clearance,[7]; patients,1 L/h/m^2
same,CL,[7]; [8],1.27 (0.74) L/h/m^2
same,Renal excretion 0–24 h,[7]; [8],0.19% (0.13%) % dose
same,Vss,[7]; [8],109 (69) L/m^2
same,CL,[7]; [9],1.06 (0.34) L/h/m^2
same,Renal excretion 0–24 h,[7]; [9],0.21% (0.08%) % dose
same,Vss,[7]; [9],116 (121) L/m^2
same,CL,[7]; [10],1.02 (0.73) L/h/m^2
same,Renal excretion 0–24 h,[7]; [10],0.15% (0.13%) % dose
same,Vss,[7]; [10],99.3 (32.6) L/m^2
same,CL,[7]; [11],1.91 (0.73) L/h/m^2
same,Renal excretion 0–24 h,[7]; [11],0.22% (0.16%) % dose
same,Vss,[7]; [11],114 (39) L/m^2
